Results as given in paper PMC2669732 (Journal of Medicinal Chemistry, 2009).
Where two headings read alike, the source gives them in different places.

Columns and labels:
[1] = biological target: T1, EcIspF (Escherichia coli, UniProt P62617); experiment: SPR binding assay with immobilized EcIspF; details: for ΔG: ΔG = −RT ln Kd; for fold weaker binding than CMP: SPR KD comparison
T1 sequence (P62617 1-159): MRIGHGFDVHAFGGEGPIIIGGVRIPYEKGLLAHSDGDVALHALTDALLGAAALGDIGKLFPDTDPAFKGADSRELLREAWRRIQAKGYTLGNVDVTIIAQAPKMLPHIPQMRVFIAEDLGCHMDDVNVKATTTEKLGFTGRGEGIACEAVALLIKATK
Method in brief: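 E. coli IspF expressed in BL21(DE3), >95% pure, amine-coupled to CM5 chip (diluted to ~100 μg/mL final in 10 mM acetate pH 5.5) to 4500–5500 RU. Ligand series 0.1 μM–10 mM run at 10 °C, 30 μL/min, in 50 mM sodium phosphate pH 7, 2 mM MgCl2, 0.005% P20. Each injection in triplicate with 40 min buffer regeneration. Blank-subtracted steady-state RU fit to 1:1 Langmuir model.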

[2] = system: LpxC; details: cited from earlier work
[3] = system: E. coli LpxC; details: cited from earlier work
[4] = Δg = ΔG/N, N = number of non-hydrogen atoms, Table 5

Molecule | ligand efficiency (Δg) [1] | ΔG [1] | ligand efficiency (Δg) [1, 4] | further results
Nc1ccn([C@@H]2O[C@H](COP(=O)(O)O)[C@@H](O)[C@H]2O)c(=O)n1 [CMP] | −0.79 kJ·mol^−1/non-H atom | -3.941 kcal/mol | −0.79 kJ·mol^−1/non-H atom | –
N[C@@H](Cc1c[nH]c2ccccc12)C(=O)NO [Compound 13, 2-amino-N-hydroxy-3-(1H-indol-3-yl)-propionimidic acid] | −2.04 kJ·mol^−1/non-H atom | – | −2.04 kJ·mol^−1/non-H atom | –
Nc1ccn([C@@H]2O[C@H](COP(=O)(O)O)[C@@H](O)[C@@H]2O)c(=O)n1 [AraCMP] | – | -2.23 kcal/mol | −0.44 kJ·mol^−1/non-H atom | fold weaker binding than CMP [1]: 20 fold
Nc1ccn(CC(CO)OCP(=O)(O)O)c(=O)n1.O.O (stereo in doubt) [CDV, [(2R)-1-(4-amino-2-oxo-pyrimidin-1-yl)-3-hydroxy-propan-2-yl] oxymethylphosphonic acid] | – | -1.81 kcal/mol | −0.42 kJ·mol^−1/non-H atom | –
Nc1ccn([C@@H]2O[C@@H]3COP(=O)(O)O[C@H]3[C@H]2O)c(=O)n1 [Compound 7] | – | -3.929 kcal/mol | −0.82 kJ·mol^−1/non-H atom | –
CC(=O)N[C@H]1[C@@H](OP(=O)(O)OP(=O)(O)OC[C@H]2O[C@@H](n3ccc(=O)[nH]c3=O)[C@H](O)[C@@H]2O)O[C@H](CO)[C@@H](O)[C@@H]1O [UDP-GlcNAc] | – | – | – | Km ([2]; substrate of LpxC): > 20000 µM
Nc1ccn([C@H]2O[C@@H](CO)[C@H]3OP(=O)(O)O[C@H]32)c(=O)n1 (mixture of isomers) [Compound 6] | – | – | – | fold weaker binding than CMP [1]: about 20 fold
Nc1nc(=O)n([C@@H]2O[C@H](CO)[C@@H](O)[C@H]2O)cc1F [FLUC] | −0.81 kJ·mol^−1/non-H atom | -3.489 kcal/mol | −0.81 kJ·mol^−1/non-H atom | –
O=C(O)C1COC(c2ccccc2)=N1 (stereo not shown) [4,5 dihydro-2-phenyloxazole-4-carboxylic acid] | – | – | – | IC50 [3]: > 400 µM
UDP-3-acyl-GlcNAc | – | – | – | Km ([2]; natural substrate of LpxC): 2.1 µM
